Published values gathered from unrelated publications.
Protocols differ between the studies behind these lines.
Target: Mitotic checkpoint serine/threonine-protein kinase BUB1 (BUB1, Homo sapiens, UniProt O43683)

With CS(=O)(=O)N1CCCC(NC(=O)[C@H](CCC2CCCCC2)NC(=O)c2ccc(CNc3ncnc4c3nnn4-c3ccccc3)cc2)C1 (stereo partly shown) the remaining binding was 100% (cell-free assay; competition with immobilised ligand; 0.1 µM).
FC(F)(F)Oc1cccc(-c2cnc3ccc(-c4ccncc4)nn23)c1 has a remaining binding of 13% (cell-free assay; competition with immobilised ligand; 5 µM).
C[C@@H](c1ccc(-n2cnc3c(N)ncnc32)cc1)N1CCc2nn(C)c(Cc3ccccc3)c2C1=O gave a remaining binding of 91% (binding; competition with immobilised ligand; 0.1 µM).
The remaining binding of F[C@@H]1CCN(c2nccc(-c3cnn4ncccc34)n2)C1 is reported as 72% (binding; 1 µM).
For CN(C)CC#Cc1ccc(OCCCc2sc(N3CCc4cccc(C(=O)Nc5nc6ccccc6s5)c4C3)nc2C(=O)O)c(F)c1, the remaining binding was 81% (cell-free assay; competition with immobilised ligand; 1 µM).
With CN(C)c1nccc(-c2cnc3ncccn23)n1 the remaining binding was 78% (binding; 1 µM).
COc1cnc(Nc2cccc(S(N)(=O)=O)c2)nc1N1CCN(c2ccccc2)C(=O)C1 has a remaining binding of 79% (binding; competition with immobilised ligand; 1 µM).
The remaining binding of Cc1cnc(Nc2ccc(C(=O)N3CCC(N4CCCC4)CC3)cc2)nc1-c1cc2ccccc2s1 is reported as 39% (binding; competition with immobilised ligand; 1 µM).
For O=C(NCC1CCOCC1)c1n[nH]cc1NC(=O)c1c(F)cccc1F, the remaining binding was 71% (binding; competition with immobilised ligand; 1 µM).
The remaining binding of CN(CCCC(F)(F)F)c1nccc(-c2cnn3ncccc23)n1 is reported as 91% (binding; 1 µM).
With C=CC(=O)N1CCC(C(=O)NCC(=O)N2CCN(c3nc(-c4cnc(N)nc4C(F)F)nc(N4CCOCC4)n3)CC2)CC1 the remaining binding was 77% (binding; competition with immobilised ligand; 1 µM).
The remaining binding of N[C@H]1CCN(c2nccc(-c3cnn4ncccc34)n2)C1 is reported as 97% (binding; 1 µM).
C[C@@H]1CN(c2cc(-c3n[nH]c4ccc(OC5(C)CC5)cc34)ncn2)C[C@H](C)O1 has a remaining binding of 84% (cell-free assay; competition with immobilised ligand; 0.1 µM).
O=C(c1ccc(Nc2nccc(-c3cc4ccccc4s3)n2)cc1)N1CCC(N2CCCC2)CC1 gave a remaining binding of 45% (binding; competition with immobilised ligand; 1 µM).
For O=C(N1CCS(=O)(=O)CC1)N1C[C@H](c2ccc(OC(F)(F)F)cc2)C[C@H](c2nc(C3CC3)no2)C1, the remaining binding was 100% (cell-free assay; competition with immobilised ligand; 1 µM).
The remaining binding of O=C(c1ccc(Nc2ncc(Cl)c(-c3cc4ccccc4s3)n2)cc1)N1CCC(N2CCCC2)CC1 is reported as 53% (binding; competition with immobilised ligand; 1 µM).
With CN([C@@H]1CCc2c(CC(=O)O)c3ccccc3n2C1)S(=O)(=O)c1ccc(F)cc1 the remaining binding was 79% (cell-free assay; competition with immobilised ligand; 1 µM).
C[C@@H]1CCN(c2nccc(-c3cnn4ncccc34)n2)C1 has a remaining binding of 71% (binding; 1 µM).
The remaining binding of CCc1ccccc1C(=O)Nc1n[nH]c2c(C)c(F)c(C3C(C#N)=C(C)N(C)C(C)=C3C#N)cc12 is reported as 100% (cell-free assay; competition with immobilised ligand; 1 µM).
The remaining binding of CNC(=O)[C@@H]1CC[C@@H](n2c(-c3ccc4cnccc4c3)nc3ccc(C(=O)NCc4cccc(C(N)=O)c4)cc32)C1 is reported as 100% (binding; competition with immobilised ligand; 1 µM).
c1cnn2ncc(-c3ccnc(N4CCC45COC5)n3)c2c1 gave a remaining binding of 46% (binding; 1 µM).
For Cc1nc(Cc2cccc(C(F)(F)F)c2)sc1-c1ccc(C(N)=O)nc1, the remaining binding was 100% (cell-free assay; competition with immobilised ligand; 1 µM).
